{"data": "Measurements gathered from unrelated publications", "target": "3',5'-cyclic-AMP phosphodiesterase 4B (PDE4B, Homo sapiens, UniProt Q07343)", "observed": "enzyme activity", "action": "inhibitor", "note": "Protocols differ between the studies behind these lines. pIC50, pKi: −log10 of the molar value."}
{"SMILES": "CC(C)CC(=O)c1ccc(OC(F)F)c(O[C@@H]2CCOC2)c1", "method": "radiometric", "measurement": "pIC50", "value": 7.05}
{"SMILES": "COc1ccc(C2=NN(C3CCCCCC3)C(=O)C3CC=CCC23)cc1-c1ccc(C(=O)N2CCC[C@@H]2C(N)=O)cc1 (mixture of isomers)", "measurement": "pKi", "value": 5.20}
{"SMILES": "CN1C(=O)c2c(nn(Cc3ccc(-c4cccc(F)n4)cc3)c2Nc2ccccc2)N2C1=N[C@@H]1CCC[C@@H]12", "measurement": "pIC50", "value": "< 7.00"}
{"SMILES": "CCn1c(-c2nc3cc(C(=O)N4CCC[C@@H](N)C4)cc(OC)c3n2C)cc2cccnc21", "measurement": "pIC50", "value": 5.20}
{"SMILES": "CSc1ccc(/C=C2/C(C)=C(CC(=O)O)c3cc(F)ccc32)cc1", "measurement": "pIC50", "value": "< 4.00"}
{"SMILES": "COc1ccc(C2=NN(C3CCCCCC3)C(=O)C3CC=CCC23)cc1-c1ccc(C(=O)N2CC[C@@H](O)C2)cc1 (mixture of isomers)", "measurement": "pKi", "value": 5.70}
{"SMILES": "CCn1c(-c2nc3ccc(C(=O)N4CCCC(N)C4)cc3n2C)cc2ccccc21 (centres unmarked)", "measurement": "pIC50", "value": 4.60}
{"SMILES": "COc1ccc([C@@H]2CN(C(=O)[C@@H](O)CO)C[C@@]2(C)[C@@H](C)O)cc1OC1CN(c2ccc(C)cn2)C1", "measurement": "pIC50", "value": 10.05}
